Tested on: SK-OV-3 cells
Test: Confocal microscopy on live cells
Assay type: cell-based, human
Conditions: F′-PEpYLGLD 5 μM alone, opti-MEM, 2 h, 37 °C
Method in brief: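 SK-OV-3 seeded at 1 × 10^5 cells/well on coverslips overnight in EMEM, then rinsed with opti-MEM. Exposed to treatments in opti-MEM for 2 h at 37 °C, washed three times with PBS and mounted. Imaged by laser scanning confocal, 20× objective, sequential frame mode. Channels: FITC (ex 488, em 500–550 nm), DAPI (ex 405, em 425–475 nm), DIC.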

Substance: F′-PEpYLGLD
- intracellular fluorescence of F′-PEpYLGLD alone (confocal): No green fluorescence was observed
